Experimental data: paper PMC5362268 (Cell, 2017)
Converted amounts (≈) assume the structure as drawn. “And” between values parts separate entries of the source, which are not always exact repeats. Equal values may be shown once.

What was measured:
[1] = test system: pERK and pAKT in HT-1080 cells (NRAS^Q61K); assay: Western blots of RAS signaling; format: cell-based, human
Procedure, shortened: (§1)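 Cells seeded 16 h before use in DMEM with 10% or 2% FBS plus P/S. Compound added in serum-free DMEM or DMEM 2% FBS for the indicated times. Lysis in HEPES pH 7.4 buffer with phosphatase and protease inhibitors; SDS-PAGE, PVDF transfer, Li-COR blocking, primary antibodies (1:1000) overnight at 4 °C.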

[2] = test system: T-ALL cells with wild-type NRAS; assay: Viability of primary T-ALL patient samples; format: cell-based, human; conditions: 5 μM, 72 h, four patient samples
Procedure, shortened: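 Primary T-ALL lymphoblasts, 250,000 per well in 24-well plates, in triplicate. Treated with DMSO vehicle or test compound across 1 to 5 μM for 72 h. Viability by flow-based kit with counting beads, gating out GFP+ stromal cells and PI+ dead cells and particles.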

[3] = test system: BRAF^V600E-CAAX-expressing MEF cells; assay: Viability assay in mouse embryo fibroblasts; format: cell-based
[4] = test system: PDTALL22 patient T-ALL xenograft; assay: Patient-derived xenograft study; format: in vivo, mouse; conditions: 30 mg/kg IP
Procedure, shortened: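 Retrovirally transduced luciferase-expressing T-ALL cells were expanded in primary recipients, harvested from spleen and injected into secondary recipients. These were randomised into two groups of 5 with equal luciferase load. Dosing: vehicle or 30 mg/kg IP in 5% DMSO in HBSS pH 4 on days 0, 1, 4, 5, 7, 8. Imaging on days 0, 4 and 8; sacrifice on day 8 for spleen weight and human CD45+ cells.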

[5] = target: RRAS2 (Homo sapiens, UniProt P62070); assay: MST with RAS GTPases; format: binding; conditions: selectivity panel, GppNHp-loaded
[6] = test system: wild-type mice; assay: Toxicity and body weight in wild-type mice; format: in vivo, mouse; conditions: individual mice
[7] = target: KRAS^G12D I36N (Homo sapiens, UniProt P01116, G12D/I36N); assay: MST, I36N point mutant; format: binding; conditions: compared with KRAS^G12D
[8] = test system: Kras^lox/lox, Hras^−/−, Nras^−/− RERTn^ert/ert MEFs; assay: Viability assay in mouse embryo fibroblasts; format: cell-based; conditions: Fibroblast, 48 h, read-out: IC50 (lethality)
Procedure, shortened: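 Cells trypsinised and seeded at 1,000/well in 384-well plates unless otherwise specified. After 16 h, 8- or 16-point dilution series (from 10 mM DMSO stocks) transferred at 1:5. At 48 h, Alamar blue added to 10% final; fluorescence read after 6 h (ex 535, em 590 nm). Triplicates; 37 °C, 5% CO2.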

[9] = test system: SW480 (KRAS^G12V); assay: Multicellular tumor spheroids; format: cell-based, human; conditions: low-adherence plates, 72 h
[10] = test system: pAKT (S473), pERK1/2 and cleaved caspase-3 in KP^f/fC pancreatic tumors; assay: KP^f/fC mouse pharmacodynamic study; format: in vivo; conditions: post- vs pre-treatment tumor samples
[11] = test system: DLD-1 cells; assay: Pan-RAS siRNA knockdown and viability; format: cell-based, human; conditions: 24 h
Procedure, shortened: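 DLD-1 cells reverse-transfected in 6-well plates with siRNA pools against HRAS, KRAS and NRAS, or a non-targeting pool. Cells then re-suspended in serum-free RPMI and seeded at 10,000 cells/well in 384-well plates overnight. Dilution series added from 10× stocks in serum-free Opti-mem; 24 h incubation; viability by CellTiter-Glo.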

[12] = test system: CRAF-bound RAS in BJeLR cells; assay: Cell-based RAS pulldown; parameters: species or system human
Procedure, shortened: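 BJeLR cells seeded 16 h before use in DMEM with 10% FBS. Medium then replaced with serum-free medium containing the test compound or a reference inhibitor (from 10 mM DMSO stocks), 24 h. c-RAF bound to RAS proteins was determined by pulldown.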

[13] = test system: pERK and pAKT in Hras^−/−; Nras^−/−; Kras^flox/flox MEFs; assay: Western blots of mouse embryo fibroblasts; format: cell-based; conditions: treatment for 0.6 h, 1 h or 16 h, EGF stimulated
Procedure, shortened: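 MEFs seeded at 0.25 million/well in DMEM with Glutamax, 10% heat-inactivated FBS and P/S, grown to 80% confluence, then serum-starved 24 h. Serum-free treatment with 5 μM test compound for 35 min or 1 h, or 2 μM for 16 h, then EGF 10 ng/ml for 15 min. Quantified as (phospho/tubulin)/(total/tubulin), normalised to DMSO.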

[14] = target: KRAS^G12D-GppNHp (Homo sapiens, UniProt P01116, G12D); assay: Microscale thermophoresis; format: binding; conditions: selectivity panel
Procedure, shortened: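 To strip endogenous nucleotide, KRAS G12D (250 μM) in 25 mM HEPES, 100 mM NaCl, 20 mM EDTA and 1 mM GppNHp was shaken at 220 rpm, 30 °C, before MST.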

[15] = test system: MDA-MB-231 cell line (KRAS^G13D); assay: Multicellular tumor spheroids; format: cell-based, human; conditions: low-adherence plates, 72 h
[16] = target: GDP complex of KRAS^G12D (Homo sapiens, UniProt P01116, G12D); assay: MST, GDP-bound KRAS^G12D; format: binding; conditions: compared with GppNHp-bound KRAS^G12D
[17] = Solubility of compound 3144; format: physicochemical
[18] = test system: phosphorylated ERK in MDA-MB-231 xenograft; assay: Pharmacodynamic study using MDA-MB-231 cells; format: in vivo, mouse; conditions: 30 mg/kg IP once per day for 6 d, vs vehicle
Procedure, shortened: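 Eight-week-old athymic nude mice received 8 million MDA-MB-231 cells subcutaneously. After 4 d they were grouped at ~128 mm³ tumours and dosed IP once daily for 6 d with 30 mg/kg in 5% DMSO HBSS pH 4, or with that vehicle. Tumours were then analysed for phosphorylated ERK.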

[19] = test system: pERK and pAKT in BJeLR (HRAS^V12) cells; assay: Western blots of RAS signaling; format: cell-based, human
Procedure, shortened: as §1

Sequence of RRAS2 (P62070 whole entry): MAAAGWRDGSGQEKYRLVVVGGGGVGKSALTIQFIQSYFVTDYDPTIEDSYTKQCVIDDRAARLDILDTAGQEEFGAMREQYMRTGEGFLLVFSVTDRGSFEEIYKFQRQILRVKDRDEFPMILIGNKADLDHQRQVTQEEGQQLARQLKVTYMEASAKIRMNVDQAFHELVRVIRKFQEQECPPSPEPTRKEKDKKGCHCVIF

NC1(C(=O)NCCCn2cc(-c3ccc(OC(F)(F)F)cc3)c3cc(CN4CCN(Cc5c(Cl)cccc5Cl)CC4)ccc32)CCNCC1 [compound 3144, 4-amino-N-(3-(5-((4-(2,6-dichlorobenzyl)piperazin-1-yl)methyl)-3-(4-(trifluoromethoxy)phenyl)-1H-indol-1-yl)propyl)piperidine-4-carboxamide]
pERK and pAKT abundance [1]: somewhat decreased | EGF-induced pAKT and pERK abundance ([1]; 10 ng/mL EGF 15 min): suppressed to a degree | effect on viability [2]: no observable effect on viability | concentrations showing lethality ([3]; BRAF^V600E-CAAX-expressing MEFs): ≥ 20 µM | sensitivity after Kras excision and BRAF^V600E-CAAX introduction ([3]; compared with Kras^lox/lox MEFs): resistance | percent of infiltrative human CD45+ cells in spleen ([4]; day 8): reduction | spleen cellularity (hematoxylin and eosin) ([4]; day 8): decreased cellularity | spleen size ([4]; day 8): decrease in size | tumor burden (luciferase imaging) ([4]; days 0, 1, 4, 5, 7, 8, imaged after 4 and 8 days): decrease in tumor burden | binding by MST [5]: weak binding | WT mouse weights ([6]; day 1 on study): 21.36 and 20.39 and 22.08 and 23.6 and 25 | WT mouse weights ([6]; day 2 on study): 20 and 18.8 and 20.6 and 22.7 and 23.38 | WT mouse weights ([6]; day 3 on study): 20 and 18.4 and 20.1 and 21.87 and 22.16 | WT mouse weights ([6]; day 4 on study): 20.77 and 17.4 and 19 and 21.08 and 23 | WT mouse weights ([6]; day 5 on study): 20.78 and 17.27 and 18.6 and 21.4 and 22.18 | binding affinity to I36N mutant [7]: reduced binding affinity | IC50 [8]: 3.8 µM | spheroid size [9]: decreased in size in a dose-dependent manner | cleaved caspase-3 in tumor [10]: modest increase | pAKT (S473) and pERK1/2 in tumor ([10]; 30 mg/kg IP once daily): decrease | concentration up to which cells were resistant ([11]; DLD-1 (KRAS^G13D), high cell density, no RAS knockdown): > 20 µM | effect of combined HRAS, NRAS and KRAS knockdown on compound lethality ([11]; si-panRAS vs non-targeting siRNA, CellTiter-Glo): sensitization | CRAF-bound RAS [12]: decreased | pERK and pAKT abundance [13]: moderately decreased | binding by MST [14]: detected binding | spheroid size [15]: decreased in size in a dose-dependent manner | affinity for the GDP complex [16]: reduced affinity | concentration without visible precipitation ([17]; aqueous buffers (e.g., phosphate buffered saline), room temperature, 1.5% DMSO): ≥ 250 µM | solubility ([17]; aqueous solutions, aqueous buffer, kinetic from dmso stock): 5 µM (≈ 3.59 µg/mL) | tumor pERK levels [18]: somewhat decreased | EGF-induced pAKT and pERK abundance [19]: suppressed to a degree | pERK and pAKT abundance [19]: somewhat decreased
